pIC50: −log10 of the molar value.
What was measured:
Assay type in all cases: functional, cell-based
MCF7 = assay: Cytotoxicity against human MCF7 cells after 24 hrs by MTT assay; conditions: MCF7, 24 h
Outline: (§1)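 Cells seeded at 1×10⁴ per well in complete medium and held 18 h at 37 °C, 5% CO₂. Medium then replaced with fresh medium containing test compounds or etoposide at 0.5, 1 and 2 μM, incubated 24 h at 37 °C. MTT dye added for 2 h, formazan solubilized in extraction buffer, absorbance read at 570 nm. Values mean±SD, three experiments in triplicate.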

DU-145 = assay: Cytotoxicity against human DU145 cells after 24 hrs by MTT assay; conditions: DU-145, 24 h; outline: as §1
MDA-MB-231 = assay: Cytotoxicity against human MDA-MB-231 cells after 24 hrs by MTT assay; conditions: MDA-MB-231, 24 h; outline: as §1
A549 = assay: Cytotoxicity against human A549 cells after 24 hrs by MTT assay; conditions: A549, 24 h; outline: as §1

Structure (SMILES) | pIC50 (MCF7) | pIC50 (DU-145) | pIC50 (MDA-MB-231) | pIC50 (A549)
COc1cc([C@@H]2c3cc4c(cc3[C@@H](O[C@@H]3O[C@@H]5CO[C@@H](C)O[C@H]5[C@H](O)[C@H]3O)[C@H]3COC(=O)[C@H]23)OCO4)cc(OC)c1O [ETOPOSIDE] | 5.68 | 5.71 | – | –
COc1ccc(/C=C2\Oc3c(OC)cccc3C2=O)cc1OCC(=O)N[C@@H]1c2cc3c(cc2[C@@H](c2cc(OC)c(OC)c(OC)c2)[C@H]2C(=O)OC[C@@H]21)OCO3 | 5.73 | 5.63 | 5.66 | –
COc1cc([C@@H]2c3cc4c(cc3[C@@H](NC(=O)COc3ccc(/C=C5\Oc6c(OC)cccc6C5=O)cc3)[C@H]3COC(=O)[C@H]23)OCO4)cc(OC)c1OC | 5.70 | 5.68 | 5.77 | 5.81
COc1cc([C@@H]2c3cc4c(cc3[C@@H](NC(=O)COc3ccc(/C=C5\Oc6ccccc6C5=O)cc3)[C@H]3COC(=O)[C@H]23)OCO4)cc(OC)c1OC | 6.89 | 6.01 | 6.35 | 7.00
COc1cc(/C=C2\Oc3ccccc3C2=O)ccc1OCC(=O)N[C@@H]1c2cc3c(cc2[C@@H](c2cc(OC)c(OC)c(OC)c2)[C@H]2C(=O)OC[C@@H]21)OCO3 | 5.35 | 5.42 | – | 5.56
COc1cc(/C=C2\Oc3c(OC)cccc3C2=O)ccc1OCC(=O)N[C@@H]1c2cc3c(cc2[C@@H](c2cc(OC)c(OC)c(OC)c2)[C@H]2C(=O)OC[C@@H]21)OCO3 | 5.63 | 5.40 | 5.59 | 5.52
COc1ccc(/C=C2\Oc3ccccc3C2=O)cc1OCC(=O)N[C@@H]1c2cc3c(cc2[C@@H](c2cc(OC)c(OC)c(OC)c2)[C@H]2C(=O)OC[C@@H]21)OCO3 | 5.21 | 5.59 | 5.08 | 5.14
COc1cc([C@@H]2c3cc4c(cc3[C@@H](NC(=O)COc3c(OC)cc(/C=C5\Oc6c(OC)cccc6C5=O)cc3OC)[C@H]3COC(=O)[C@H]23)OCO4)cc(OC)c1OC | 6.64 | 5.91 | 6.06 | 5.84

From ChEMBL document CHEMBL4387779, “Design and synthesis of 4β-Acetamidobenzofuranone-podophyllotoxin hybrids and their anti-cancer evaluation” (Bioorg Med Chem Lett, 2019)
